Data set [1] deals with Trypanosoma cruzi. The data set is described as follows: Inhibition of Trypanosoma cruzi Ribose 5-phosphate isomerase type B assessed as residual activity at 0.5 mM using ribose 5-phosphate as substrate relative to control. The method, boiled down: (§1)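 TcRPI-B activity on R5P, measured by coupled enzyme assay (TcRPE-1 first coupling enzyme), with compound at 0.2, 0.5, 1.0 or 2.0 mM, as % of control activity. Mean of three independent determinations ± SEM.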

The test system of data set [2] is Trypanosoma cruzi. The experiment in a line: Inhibition of Trypanosoma cruzi RPE1 assessed as residual activity at 1 mM relative to control. In outline: (§2)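 TcRPE-1 (first enzyme of the coupled RPI assay) activity measured with compound at 0.2, 0.5, 1.0 or 2.0 mM, as % of uninhibited activity. Mean of three independent determinations ± SEM.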
For data set [3], the system named is Trypanosoma cruzi. The experiment in a line: Inhibition of Trypanosoma cruzi RPE1 assessed as residual activity at 0.2 mM relative to control. In outline: as §2
Another data set deals with NIH3T3. The data set is described as follows: Cytotoxicity against mouse NIH/3T3 cells. It is filed as cell-based.
In data set [4] the test system is Trypanosoma cruzi. The experiment in a line: Trypanocidal activity against Trypanosoma cruzi trypomastigotes expressing beta galactosidase infected in NIH/3T3 cells assessed as parasite growth inhibition at up to 50 uM by reporter assay. To be noted: dose microM <=50. A general note: Reporter assays use an easily measured gene product as a stand-in for the process of interest.

Data set [5] relates to Trypanosoma cruzi. The data set is described as follows: Inhibition of Trypanosoma cruzi RPE1 assessed as residual activity at 2 mM relative to control. In outline: as §2
Data set [6] relates to Trypanosoma cruzi. The data set is described as follows: Inhibition of Trypanosoma cruzi RPE1 assessed as residual activity at 0.5 mM relative to control. In outline:
as §2

Data set [7] deals with Trypanosoma cruzi. The data set is described as follows: Inhibition of Trypanosoma cruzi Ribose 5-phosphate isomerase type B assessed as residual activity at 1 mM using ribose 5-phosphate as substrate relative to control. The method, boiled down: as §1
Data set [8] relates to Trypanosoma cruzi. The data set is described as follows: Inhibition of Trypanosoma cruzi Ribose 5-phosphate isomerase type B assessed as residual activity at 2 mM using ribose 5-phosphate as substrate relative to control. In outline: as §1
Data set [9] concerns Trypanosoma cruzi. The data set is described as follows: Inhibition of Trypanosoma cruzi Ribose 5-phosphate isomerase type B assessed as residual activity at 0.2 mM using ribose 5-phosphate as substrate relative to control. The method, boiled down:
as §1

Data set [10] deals with Trypanosoma cruzi. The data set is described as follows: Trypanocidal activity against Trypanosoma cruzi trypomastigotes expressing beta galactosidase infected in NIH/3T3 cells assessed as parasite growth inhibition by reporter assay. It is filed as functional, organism-based. The settings on record: NIH3T3. In outline: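 Tulahuen strain expressing β-galactosidase. Trypomastigotes added to NIH-3T3 fibroblasts together with compound, up to 50 μM, covering infection and intracellular amastigote growth. β-Galactosidase activity taken as parasite viability. IC50 from dose-response fits, in triplicate. Amphotericin B positive control.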

Data set [11] is described as follows: Competitive inhibition of Trypanosoma cruzi Ribose 5-phosphate isomerase type B using varying levels of ribose 5-phosphate as substrate by Dixon plot analysis. In outline:
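Coupled assay with TcRPE-1 as first coupling enzyme. Inhibitor at 0, 10, 20, 40, 60 and 80 μM, R5P at 0.4, 0.8 and 2 mM. Ki taken from the x-axis intersection of Dixon plots (1/V vs [inhibitor]). Inhibition type assigned from parallel [R5P]/V vs [inhibitor] lines (Cornish-Bowden). Mean of four independent experiments.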

Data set [12] deals with Trypanosoma cruzi. The data set is described as follows: Binding affinity to Trypanosoma cruzi Ribose 5-phosphate isomerase type B assessed as covalent bond formation between compound and protein Cys69 residue by trypsin digestion based LC-MS/MS analysis. The method, boiled down: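 TcRPI-B incubated intact with inhibitor for 30 min, then digested with trypsin to map cysteine modification.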

Data set [13] can be described thus: Inhibition of Trypanosoma cruzi Ribose 5-phosphate isomerase type B expressed in Escherichia coli BL21 codon plus (DE3) using ribose 5-phosphate as substrate.
The nature of data set [14]: Competitive inhibition of recombinant poly-His-tagged Trypanosoma cruzi Ribose 5-phosphate isomerase type B expressed in Escherichia coli BL21 codon plus (DE3) using ribose 5-phosphate as substrate. In outline: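 Coupled spectrophotometric RPI assay, with T. cruzi ribulose 5-phosphate epimerase (TcRPE-1) as the first coupling enzyme. Inhibitor was tested at 0, 10, 20, 40, 60 and 80 μM, each at R5P 0.4, 0.8 and 2 mM. Ki came from Dixon plots (1/V vs [inhibitor]), as the X-axis intersection of the three lines. Inhibition type was assigned from [R5P]/V vs [inhibitor] plots (Cornish-Bowden). Mean of four independent experiments.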

The source made the active and inactive calls. The rule behind the calls is not given here.

As usually defined, the IC50 is the concentration that inhibits the measured activity by half. A word on the Ki: it is a measure of affinity in units of concentration, obtained from inhibition or displacement.

Consider `O=C(CF)NCCOP(=O)(O)O`, for which the Activity with Trypanosoma cruzi [1] is 2040%; with Trypanosoma cruzi [2], 93.2%; with Trypanosoma cruzi [3], 111%; with NIH3T3 it was “Non-Toxic”; in the data set on Trypanosoma cruzi [5], 83.5%; with Trypanosoma cruzi [6], 103%. In addition, the outcome with Trypanosoma cruzi [4] was inactive.

As for `O=C(Cc1ccccc1)NCCOP(=O)(O)O`, the Activity in the data set on Trypanosoma cruzi [1] is 97.4%; in the data set with Trypanosoma cruzi [7], 95.3%; in the data set on Trypanosoma cruzi [2], 87.4%; in the data set with Trypanosoma cruzi [8] it was 89.2%; with Trypanosoma cruzi [3] it was 100%; in the data set on NIH3T3 it was “Non-Toxic”. Besides, the Activity amounted to 98.1% with Trypanosoma cruzi [9], 85.9% with Trypanosoma cruzi [5] and 91.9% with Trypanosoma cruzi [6]. In the data set with Trypanosoma cruzi [4], the outcome was inactive.

With `O=C(CCl)NCCOP(=O)(O)O`, the Activity is 105% with Trypanosoma cruzi [1]; 98.5% in the data set on Trypanosoma cruzi [7]; 95.5% with Trypanosoma cruzi [2]; 83.7% in the data set on Trypanosoma cruzi [8]; 100% in the data set with Trypanosoma cruzi [3]; “Non-Toxic” with NIH3T3. Also, the figures for the Activity in the data set on Trypanosoma cruzi [9], in the data set with Trypanosoma cruzi [5] and in the data set on Trypanosoma cruzi [6] were 107%, 82.6% and 103%, respectively.

For `O=C(CBr)NCCOP(=O)(O)O`, the Activity was 62.7% in the data set with Trypanosoma cruzi [1]; 41.3% in the data set with Trypanosoma cruzi [7]; 77.3% in the data set with Trypanosoma cruzi [2]; 18.3% in the data set with Trypanosoma cruzi [8]; 91.1% in the data set on Trypanosoma cruzi [3]; “Non-Toxic” in the data set on NIH3T3. In addition, the Activity with Trypanosoma cruzi [9] amounted to 78.5%; in the data set on Trypanosoma cruzi [5] it was 65.1%; in the data set on Trypanosoma cruzi [6], 85.8%. In the data set with Trypanosoma cruzi [4], the outcome was inactive.

Take `C[C@@H]1[C@H](O)[C@@H](C)/C=C/C=C/C=C/C=C/C=C/C=C/C=C/[C@H](O[C@@H]2O[C@H](C)[C@@H](O)[C@H](N)[C@@H]2O)C[C@@H]2O[C@](O)(C[C@@H](O)C[C@@H](O)[C@H](O)CC[C@@H](O)C[C@@H](O)CC(=O)O[C@H]1C)C[C@H](O)[C@H]2C(=O)O` [AMPHOTERICIN B]: in the data set with Trypanosoma cruzi [10], the IC50 is 0.23 µM.

`O=C(CI)NCCOP(=O)(O)O` displayed a Ki in [11] of 5.5 µM. Moreover, the Activity in the data set on Trypanosoma cruzi [1] was 7.5%; in the data set with Trypanosoma cruzi [7] it was 1.2%; in the data set on Trypanosoma cruzi [2], 103%; in the data set on Trypanosoma cruzi [8] it was 0%; in the data set on Trypanosoma cruzi [3], 89.5%; in the data set on NIH3T3 it was “Non-Toxic”. The Activity amounted to 25.2% in the data set on Trypanosoma cruzi [9], 57.4% with Trypanosoma cruzi [5] and 89.5% with Trypanosoma cruzi [6]. Further, the result in the data set on Trypanosoma cruzi [12] was Active. Also, the IC50 in the data set on Trypanosoma cruzi [10] was determined as 17.4 µM.

Regarding `O=C[C@H](O)[C@H](O)[C@H](O)[C@H](O)COP(=O)(O)O`, in data set [13], the inhibition constant (Ki) amounted to 15000 µM.

On to `O=C(NO)[C@H](O)[C@H](O)COP(=O)(O)O`, for which the Ki in data set [14] turned out to be 1200 µM.

The record behind these values is ChEMBL document CHEMBL4680297, “Design, synthesis, and evaluation of substrate - analogue inhibitors of Trypanosoma cruzi ribose 5-phosphate isomerase type B” (Bioorg Med Chem Lett, 2021).
